This note sets out measurements from PubChem BioAssay AID588418 (The Scripps Research Institute Molecular Screening Center, 2011).

Structures are written as SMILES. Active and inactive are the calls of the source.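 How the source made its calls: active means IC50 at or below 1000 nM; inactive means IC50 above 1000 nM.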

For the test, the target named is Protein-arginine deiminase type-4 (Homo sapiens) (UniProt Q9UM07). As to the kind of experiment: PAD4 enzyme inhibition potency, late-stage follow-up, biochemical, BAEE substrate, citrulline absorbance, 7-point 0-10 µM (AID 588418). The following applies: recombinant PAD4, BAEE citrulline colorimetric absorbance. A digest of the protocol: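 Material: Recombinant PAD4 | Quantity: 0.2 µM PAD4 enzyme in the reaction | Signal: Colorimetric citrulline absorbance at 540 nm, diacetyl monoxime/thiosemicarbazide reagent | Incubation: 15 min pre-incubation and 15 min reaction, 37 °C | Medium: Tris-HCl pH 7.6, CaCl2, DTT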
Sequence of Protein-arginine deiminase type-4 (Homo sapiens) (Q9UM07 whole entry, looked up): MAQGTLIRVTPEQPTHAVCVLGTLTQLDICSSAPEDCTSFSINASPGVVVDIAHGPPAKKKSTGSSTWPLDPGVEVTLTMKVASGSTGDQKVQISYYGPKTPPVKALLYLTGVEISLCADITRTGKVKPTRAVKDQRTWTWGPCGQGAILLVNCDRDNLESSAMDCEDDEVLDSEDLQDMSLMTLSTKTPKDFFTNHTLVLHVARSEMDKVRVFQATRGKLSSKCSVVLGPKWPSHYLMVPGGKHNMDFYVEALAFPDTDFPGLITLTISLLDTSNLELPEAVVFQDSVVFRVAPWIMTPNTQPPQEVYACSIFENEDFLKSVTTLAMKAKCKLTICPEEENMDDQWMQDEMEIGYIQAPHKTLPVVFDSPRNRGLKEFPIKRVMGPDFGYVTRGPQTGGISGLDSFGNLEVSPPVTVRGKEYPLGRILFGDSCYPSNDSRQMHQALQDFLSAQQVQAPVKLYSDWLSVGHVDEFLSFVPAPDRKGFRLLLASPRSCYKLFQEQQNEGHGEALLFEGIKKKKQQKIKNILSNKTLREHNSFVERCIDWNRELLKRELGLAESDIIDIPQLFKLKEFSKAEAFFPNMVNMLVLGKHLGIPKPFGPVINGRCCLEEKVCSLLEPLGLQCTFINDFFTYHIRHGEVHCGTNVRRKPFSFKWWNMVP

As to `COC1=C(N)C(=O)c2ncccc2C1=O`, the IC50 entry is “inactive”.
